Read-outs that look alike come from different tables or passages of the source.
Legend:
[1] = tested on: AgA(15) channels in DC18:1PC/n-decane bilayer; assay: gA single-channel electrophysiology, AgA; assay type: biochemical; details: mean ± SE, n = 3–4
Procedure, shortened: (§1)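 Bilayer of DC18:1PC in n-decane formed across a 1–1.5 mm Teflon hole. It was co-doped with AgA(15) (total a few pM) and gA−(13) (~10-fold higher). Test compound from DMSO stock was added to both sides at increasing concentrations. Patches were isolated with 20–40 µm punch electrodes in 1 M NaCl, 10 mM HEPES pH 7, 25 ± 1°C, ±200 mV. Signals were filtered at 5 kHz, sampled at 20 kHz, then filtered at 200–500 Hz. Events were detected by a transition-based algorithm. Lifetimes came from single-exponential fits of survivor histograms, normalized to no-drug lifetimes in the same experiment. n = 3–4.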

[2] = tested on: gA^−(13) channels in DC18:1PC/n-decane bilayer; assay: gA single-channel electrophysiology, gA−; assay type: biochemical; details: mean ± SE, n = 3–4
Procedure, shortened: as §1

[3] = target: [Ala^1]gA, 15-amino-acid analogue of gramicidin A; assay: single-channel electrophysiology
[4] = target: [Ala^1]gA, 15-amino-acid analogue of gramicidin A; assay: single-channel electrophysiology; remark: listed apart in the source
[5] = target: [Ala^1]gA, 15-amino-acid analogue of gramicidin A; assay: single-channel electrophysiology; remark: listed apart in the source
[6] = target: [Ala^1]gA, 15-amino-acid analogue of gramicidin A; assay: single-channel electrophysiology; remark: listed apart in the source
[7] = target: [Ala^1]gA, 15-amino-acid analogue of gramicidin A; assay: single-channel electrophysiology; remark: listed apart in the source
[8] = target: [Ala^1]gA, 15-amino-acid analogue of gramicidin A; assay: single-channel electrophysiology; remark: listed apart in the source
[9] = Bilayer elastic coefficient HB / property altered, from lifetimes of gA−; details: for decrease of HB (bilayer elastic coefficient): 100 µM, HB of unmodified bilayer ∼22 kBT/nm^2; for bilayer property primarily altered: single-channel electrophysiology
[10] = target: des-(D-Val-Gly)gA^−, chain-shortened enantiomer of gramicidin A; assay: single-channel electrophysiology
[11] = target: des-(D-Val-Gly)gA^−, chain-shortened enantiomer of gramicidin A; assay: single-channel electrophysiology; remark: listed apart in the source
[12] = target: des-(D-Val-Gly)gA^−, chain-shortened enantiomer of gramicidin A; assay: single-channel electrophysiology; remark: listed apart in the source
[13] = target: des-(D-Val-Gly)gA^−, chain-shortened enantiomer of gramicidin A; assay: single-channel electrophysiology; remark: listed apart in the source
[14] = target: des-(D-Val-Gly)gA^−, chain-shortened enantiomer of gramicidin A; assay: single-channel electrophysiology; remark: listed apart in the source
[15] = target: des-(D-Val-Gly)gA^−, chain-shortened enantiomer of gramicidin A; assay: single-channel electrophysiology; remark: listed apart in the source
[16] = ref Karson et al., 1993; Bolo et al., 2000; cited from earlier work

Compound: CN(C)CCCC1(c2ccc(F)cc2)OCc2cc(C#N)ccc21 (centres unmarked) [Citalopram (S+), Citalopram]
- τAD,15/τcntrl,15 (normalized AgA(15) lifetime) ([1]; 250 µM): 1.9 ± 0.2
- τAD,13/τcntrl,13 (normalized gA−(13) lifetime) ([2]; 250 µM): 2.0 ± 0.2

Compound: CN(C)CCCC1(c2ccc(F)cc2)OCc2cc(C#N)ccc21 (centres unmarked) [Citalopram (R−), Citalopram]
- τAD,15/τcntrl,15 (normalized AgA(15) lifetime) ([1]; 250 µM): 1.78 ± 0.04
- τAD,13/τcntrl,13 (normalized gA−(13) lifetime) ([2]; 250 µM): 1.8 ± 0.1

Compound: [Ala^1]gA, 15-amino-acid analogue of gramicidin A (peptide)
- normalised single-channel (dimer) lifetime τ (AD,15)/τ (cntrl,15) [3]: 1.4
- normalised single-channel (dimer) lifetime τ (AD,15)/τ (cntrl,15) [4]: 2.3
- normalised single-channel (dimer) lifetime τ (AD,15)/τ (cntrl,15) [5]: 2.3
- normalised single-channel (dimer) lifetime τ (AD,15)/τ (cntrl,15) [6]: 1.78
- normalised single-channel (dimer) lifetime τ (AD,15)/τ (cntrl,15) [7]: 1.9
- normalised single-channel (dimer) lifetime τ (AD,15)/τ (cntrl,15) [8]: 1.5

Compound: CN(C)CCCN1c2ccccc2CCc2ccccc21 [Imipramine]
- τAD,15/τcntrl,15 (normalized AgA(15) lifetime) ([1]; 100 µM): 1.4 ± 0.1
- τAD,13/τcntrl,13 (normalized gA−(13) lifetime) ([2]; 100 µM): 1.5 ± 0.1
- decrease of HB (bilayer elastic coefficient) [9]: ~1.3 ± 0.9 kBT/nm^2
- bilayer property primarily altered [9]: intrinsic curvature

Compound: CNCCC(Oc1ccc(C(F)(F)F)cc1)c1ccccc1 (centres unmarked) [Fluoxetine (S+), Fluoxetine]
- τAD,15/τcntrl,15 (normalized AgA(15) lifetime) ([1]; 100 µM): 2.3 ± 0.3
- τAD,13/τcntrl,13 (normalized gA−(13) lifetime) ([2]; 100 µM): 2.9 ± 0.4
- decrease of HB (bilayer elastic coefficient) [9]: ~2.3 ± 0.5 kBT/nm^2

Compound: CN(C)CCCC1(c2ccc(F)cc2)OCc2cc(C#N)ccc21 (centres unmarked) [Citalopram]
- bilayer property primarily altered [9]: intrinsic curvature

Compound: CNCCC(Oc1ccc(C(F)(F)F)cc1)c1ccccc1 (centres unmarked) [Fluoxetine (R−), Fluoxetine]
- τAD,15/τcntrl,15 (normalized AgA(15) lifetime) ([1]; 100 µM): 2.3 ± 0.3
- τAD,13/τcntrl,13 (normalized gA−(13) lifetime) ([2]; 100 µM): 3.1 ± 0.6
- decrease of HB (bilayer elastic coefficient) [9]: ~3.0 ± 0.3 kBT/nm^2

Compound: des-(D-Val-Gly)gA^−, chain-shortened enantiomer of gramicidin A (peptide)
- normalised single-channel (dimer) lifetime τ (AD,13)/τ (cntrl,13) [10]: 1.5
- normalised single-channel (dimer) lifetime τ (AD,13)/τ (cntrl,13) [11]: 3.1
- normalised single-channel (dimer) lifetime τ (AD,13)/τ (cntrl,13) [12]: 2.9
- normalised single-channel (dimer) lifetime τ (AD,13)/τ (cntrl,13) [13]: 1.8
- normalised single-channel (dimer) lifetime τ (AD,13)/τ (cntrl,13) [14]: 2
- normalised single-channel (dimer) lifetime τ (AD,13)/τ (cntrl,13) [15]: 1.6

Compound: CNCCC(Oc1ccc(C(F)(F)F)cc1)c1ccccc1 (centres unmarked) [Fluoxetine]
- bilayer property primarily altered [9]: bilayer elasticity
- concentration in brain [16]: up to 10 µM

Compound: CN(C)CCC=C1c2ccccc2CCc2ccccc21 [Amitriptyline]
- τAD,15/τcntrl,15 (normalized AgA(15) lifetime) ([1]; 100 µM): 1.5 ± 0.1
- τAD,13/τcntrl,13 (normalized gA−(13) lifetime) ([2]; 100 µM): 1.6 ± 0.1
- bilayer property primarily altered [9]: intrinsic curvature
